The target in data set [1] is 3',5'-cyclic-AMP phosphodiesterase 4D (Homo sapiens, UniProt Q08499). Kind of data set: Inhibition of human recombinant PDE4D catalytic domain cloned from human HL60 cells assessed as inhibition of cAMP hydrolysis.
The next data set relates to Blood. Kind of data set: Antiinflammatory activity against Sprague-Dawley rat whole blood assessed as suppression of LPS-induced TNFalpha production by ELISA. It is filed as functional, tissue-based. The method in brief: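 Blood from 10-week-old male Sprague-Dawley rats, drawn from the abdominal vein under ether anesthesia into 1.6 mg/mL EDTA. Compound diluted from 10 mM DMSO stock, preincubated with blood for 30 min at 37 °C in 5% CO2. LPS (100 µg/mL solution, 10 µL to 90 µL) added, then 5 h incubation. PBS added, centrifuged, supernatant TNF-α measured by ELISA. IC50 derived for 50% inhibition.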
Background: ELISA stands for enzyme-linked immunosorbent assay.

Data set [2] is described as follows: Half life in human liver S9 fraction. It is filed as ADME, subcellular. The method in brief:
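Human liver S9 fraction (1 mg protein/mL) in 100 mM potassium phosphate pH 7.4 with NADPH-generating system, preincubated 5 min at 37 °C. Compound added from methanol to 2 µM final, incubated 0, 2 or 10 min at 37 °C, stopped with acetonitrile. Parent remaining quantified by HPLC, UV 314 nm. Half-life obtained as -0.693/k, k from log-linear regression of percent remaining.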

The test system of another data set is Mus musculus. Kind of data set: Reduction of dermatitis in topically administered BALB/c mouse assessed as reduction of TNCB-induced ear swelling. It counts as functional. Also on record: scale not given: the % may be the effect or the level left. The method in brief: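 Eight-week-old male BALB/c mice with TNCB-induced dermatitis on the right pinna. 20 mg of 1% compound in vaseline ointment applied topically; diseased controls got plain vaseline during the last week (n = 4). The untreated left pinna served as normal reference. Pinna thickness measured by digital micrometer 6 h after the last application. Percent reduction of swelling (right minus left) calculated relative to the diseased control.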

The mark [3] stands for this setting: Rattus norvegicus, Sprague-Dawley, Blood.

The term pIC50 denotes the IC50 on a negative log10 scale, so that one unit is a factor of ten. By half-life is commonly meant the time needed for the level to fall by half in the phase considered.

pIC50: −log10 of the molar value.

Sequence of 3',5'-cyclic-AMP phosphodiesterase 4D (Q08499 whole entry, the tested form may be a part): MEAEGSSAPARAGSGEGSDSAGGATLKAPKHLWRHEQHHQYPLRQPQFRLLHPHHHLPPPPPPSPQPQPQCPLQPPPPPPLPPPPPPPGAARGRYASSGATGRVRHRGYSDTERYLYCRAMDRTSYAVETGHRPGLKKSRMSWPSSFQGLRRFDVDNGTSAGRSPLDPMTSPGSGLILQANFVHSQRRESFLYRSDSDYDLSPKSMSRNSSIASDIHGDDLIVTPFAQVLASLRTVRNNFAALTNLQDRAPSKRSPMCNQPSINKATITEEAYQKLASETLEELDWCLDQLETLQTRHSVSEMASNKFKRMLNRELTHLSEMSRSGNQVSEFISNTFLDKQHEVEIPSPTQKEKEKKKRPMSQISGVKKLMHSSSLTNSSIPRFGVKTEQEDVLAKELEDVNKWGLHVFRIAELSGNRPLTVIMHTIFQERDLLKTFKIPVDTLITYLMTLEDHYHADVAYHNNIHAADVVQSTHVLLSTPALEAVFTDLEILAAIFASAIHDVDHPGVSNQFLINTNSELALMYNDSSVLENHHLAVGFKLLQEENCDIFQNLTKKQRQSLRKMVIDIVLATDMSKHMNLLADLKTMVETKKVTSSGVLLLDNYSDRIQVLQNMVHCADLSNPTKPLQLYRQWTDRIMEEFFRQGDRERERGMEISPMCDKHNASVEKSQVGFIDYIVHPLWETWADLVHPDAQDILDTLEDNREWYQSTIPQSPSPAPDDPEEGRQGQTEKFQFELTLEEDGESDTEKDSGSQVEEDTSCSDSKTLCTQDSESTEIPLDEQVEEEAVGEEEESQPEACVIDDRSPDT

In the case of `COc1ccc(C2=NN(Cc3ccc(CN4CCOCC4)cc3)C(=O)CC2)cc1OC`, the values for the negative logarithm of the IC50 (pIC50) (in data set [1]; in the data set on Blood (setting [3])) were 7.34 and 6.35, respectively.
With `COc1ccc(C2=NN(Cc3ccc(CN4CCOCC4)cc3)C(=O)[C@@H]3CC=CC[C@H]23)cc1OC.Cl`, in data set [2], the half-life was 6 min. Also, the pIC50 was 9.52 in data set [1] and 8.38 in the data set with Blood. In addition, the Activity in the data set on Mus musculus worked out at 38.5%.
On to `COc1ccc(C2=NN(Cc3ccc(CN4CCOCC4)cc3)C(=O)[C@@H]3CC=CC[C@H]23)cc1OC`, for which the pIC50 in data set [1] is 8.06; in the data set with Blood it was 7.09.
For the compound `COc1ccc(C2=NNC(=O)[C@@H]3CC=CC[C@H]23)cc1OC` (racemic), the negative-log IC50 (pIC50) in data set [1] was 7.07; in the data set on Blood (setting [3]), 6.68.
Regarding `COc1ccc(C2=NN(Cc3ccc(CN4CCOCC4)cc3)C(=O)[C@@H]3CC=CC[C@H]23)cc1OC` (racemic), the pIC50 (in data set [1]; in the data set on Blood) was 9.05 throughout.
As for `COc1ccc(C2=NN(Cc3ccccc3CN3CCOCC3)C(=O)[C@@H]3CC=CC[C@H]23)cc1OC` (relative stereo), the negative-log IC50 (pIC50) in data set [1] was 8.89; in the data set with Blood (setting [3]), 9.00. Besides, in the data set on Mus musculus, the Activity came out at 36.8%.
In the case of `COc1ccc(C2=NN(C/C=C/Cn3ccnc3)C(=O)[C@@H]3CC=CC[C@H]23)cc1OC` (relative stereo), the values for the pIC50 (in data set [1]; with Blood (setting [3])) were 9.40 and 9.15, respectively.
Taken in the same sequence, the figures for `COc1ccc(C2=NN(Cc3ccc(Cn4ccnc4)cc3)C(=O)[C@@H]3CC=CC[C@H]23)cc1OC` (relative stereo) were 9.15 and 9.30.
The corresponding values for `COc1ccc(C2=NN(Cc3ccc(CN4CCN(C)CC4)cc3)C(=O)[C@@H]3CC=CC[C@H]23)cc1OC` (relative stereo) are 8.70 and 7.84.
Consider `COc1ccc(C2=NN(Cc3ccc(CN(C)C)cc3)C(=O)[C@@H]3CC=CC[C@H]23)cc1OC` (relative stereo), for which the negative logarithm of the IC50 (pIC50) is 8.01 in data set [1] and 7.46 with Blood (setting [3]).
Consider `COc1ccc(C2=NN(Cc3ccc(CN4CCC(=O)CC4)cc3)C(=O)[C@@H]3CC=CC[C@H]23)cc1OC` (relative stereo), for which the figures for the pIC50 (in data set [1]; in the data set on Blood (setting [3])) were 9.05 and 8.52, respectively. In the data set with Mus musculus, the Activity was 36.8%.
In the case of `COc1ccc(C2=NN(Cc3ccccc3CN3CCOCC3)C(=O)[C@@H]3CCCC[C@H]23)cc1OC` (relative stereo), the results for the negative-log IC50 (pIC50) (in data set [1]; in the data set with Blood (setting [3])) were 9.00 and 8.34, respectively.
The corresponding values for `COc1ccc(C2=NN(CCOCCn3ccnc3)C(=O)[C@@H]3CC=CC[C@H]23)cc1OC` (relative stereo) are 8.28 and 8.04.
Taken in the same sequence, the figures for `COc1ccc(C2=NN(Cc3cccc(CN4CCOCC4)c3)C(=O)[C@@H]3CC=CC[C@H]23)cc1OC` (relative stereo) were 8.85 and 8.52.
Take `COc1ccc(C2=NN(Cc3ccc(CN4CCC5(CC4)OCCO5)cc3)C(=O)[C@@H]3CC=CC[C@H]23)cc1OC` (relative stereo): the negative-log IC50 (pIC50) in data set [1] was 8.89; in the data set with Blood (setting [3]), 9.05.
The corresponding values for `COc1ccc(C2=NN(Cc3ccc(CN4CCOCC4)cc3)C(=O)[C@@H]3C[C@H]23)cc1OC` (relative stereo) are 7.79 and 6.93.
Regarding `COc1ccc(C2=NN(Cc3ccc(CN4CCCCC4)cc3)C(=O)[C@@H]3CC=CC[C@H]23)cc1OC` (relative stereo), the pIC50 in data set [1] was 8.09; in the data set on Blood (setting [3]), 7.24.
With `COc1ccc(C2=NN(Cc3ccc(CN4CCOCC4)cc3)C(=O)[C@@H]3CC[C@H]23)cc1OC` (relative stereo), the negative-log IC50 (pIC50) in data set [1] is 8.37; in the data set with Blood (setting [3]) it was 7.35.
Taken in the same sequence, the figures for `COc1ccc(C2=NN(CC(=O)NCCCn3ccnc3)C(=O)[C@@H]3CC=CC[C@H]23)cc1OC` (relative stereo) were 7.84 and 6.95.

These data come from ChEMBL document CHEMBL1152601, “Synthesis and biological evaluation of novel phthalazinone derivatives as topically active phosphodiesterase 4 inhibitors” (Bioorg Med Chem, 2009).
